Key:
Toxoplasma gondii = experiment: Antiparasitic activity against transgenic Toxoplasma gondii expressing Cryptosporidium parvum IMPDH; assay type: functional, organism-based
Outline: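 Engineered T. gondii strain that depends on CpIMPDH for guanine nucleotide synthesis, run alongside the wild-type RH strain, whose native eukaryotic IMPDH also gauges host-cell cytotoxicity. Antiparasitic EC50 is the average of three independent determinations unless otherwise stated, with some values from two determinations.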

[1] = target: Inosine-5'-monophosphate dehydrogenase 2 (Homo sapiens, UniProt P12268); experiment: Inhibition of human IMPDH2
[2] = target: T1, Inosine-5'-monophosphate dehydrogenase (Cryptosporidium parvum, UniProt Q8T6T2); experiment: Inhibition of Cryptosporidium parvum N-terminal His6-tagged IMPDH-mediated NADH production expressed in Escherichia coli BL21(DE3) preincubated for 5 mins prior to substrate addition by fluorescence assay in presence of BSA
T1 sequence (Q8T6T2 whole entry): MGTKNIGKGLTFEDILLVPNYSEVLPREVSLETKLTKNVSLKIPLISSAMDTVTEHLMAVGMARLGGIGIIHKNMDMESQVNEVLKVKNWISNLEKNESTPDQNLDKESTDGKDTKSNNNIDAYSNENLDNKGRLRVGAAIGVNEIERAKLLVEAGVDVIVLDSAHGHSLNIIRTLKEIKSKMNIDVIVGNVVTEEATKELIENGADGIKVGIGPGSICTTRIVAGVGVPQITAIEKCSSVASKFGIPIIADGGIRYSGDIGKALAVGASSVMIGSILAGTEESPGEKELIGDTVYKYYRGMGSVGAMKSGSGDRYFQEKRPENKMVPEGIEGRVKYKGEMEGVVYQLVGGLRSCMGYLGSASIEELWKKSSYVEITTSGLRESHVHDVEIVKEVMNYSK
Outline: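 Same CpIMPDH fluorescence assay (10 nM enzyme, 300 μM NAD, 150 μM IMP, pH 8.0 Tris buffer, 25 °C, 5 min inhibitor preincubation), run with 0.05% fatty-acid-free BSA added to gauge nonspecific protein binding. Quadruplicate points; IC50 averaged over three determinations.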

[3] = target: T1, Inosine-5'-monophosphate dehydrogenase; experiment: Inhibition of Cryptosporidium parvum N-terminal His6-tagged IMPDH-mediated NADH production expressed in Escherichia coli BL21(DE3) preincubated for 5 mins prior to substrate addition by fluorescence assay
[4] = target: T2, Inosine-5'-monophosphate dehydrogenase (Cryptosporidium parvum) (UniProt Q8T6T2)
T2 sequence (whole entry): T1 sequence (Q8T6T2 whole entry)

[5] = target: T2, Inosine-5'-monophosphate dehydrogenase (Cryptosporidium parvum); remark: listed apart in the source
Liver [6] = experiment: Half life in mouse liver microsomes by LC/MS/MS analysis; assay type: ADME, Microsome
Outline: (§1)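 Incubation with mouse liver microsomes at 37 °C, with and without NADPH. Percent of compound remaining measured at several time points; half-life from a fit to first-order decay.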

Liver [7] = experiment: Half life in mouse liver microsomes by LC/MS/MS analysis in presence of NADPH; assay type: ADME, Microsome; outline: as §1

| Compound | EC50 (Toxoplasma gondii) [nM] | IC50 [1] [nM] | IC50 [2] [nM] | IC50 [3] [nM] | Kis [4] [nM] | Kis [5] [nM] | t1/2 (Liver [6]) [h] | t1/2 (Liver [7]) [h] |
| --- | --- | --- | --- | --- | --- | --- | --- | --- |
| CC(Oc1ccc(Cl)cc1Cl)C(=O)Nc1ccc2oc(-c3ccncc3)nc2c1 (stereo not given) | 650 | > 5000 | 120 | 44 | 33 | 58 |  |  |
| C[C@@H](C(=O)Nc1ccc2oc(-c3ccncc3)nc2c1)c1ccccc1 | 400 | > 5000 | 28 | 22.3 | 40 | 100 | 2.17 | 0.717 |
| C[C@H](Oc1cccc2ccccc12)C(=O)Nc1ccc2oc(-c3cncs3)nc2c1 | 300 | > 5000 | 4 | 2.7 | 0.9 | 1.6 |  |  |

Source: ChEMBL document CHEMBL2346559, “Optimization of benzoxazole-based inhibitors of Cryptosporidium parvum inosine 5'-monophosphate dehydrogenase” (J Med Chem, 2013)
